Measurements as given in article PMC12828150 (Acta Pharmaceutica Sinica. B, 2025).

How the values were obtained:
HeLa = experiment: Antiproliferative activity, HeLa cells; type: cell-based; conditions: read-out: HeLa IC50
Outline: (§1)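 Cells seeded at 1000 per well in RPMI-1640 with 10% FBS and left 24 h before adding diluted test compound. After 96 h exposure, viability was read by CellTiter-Glo luminescence. Readings were normalised as % of untreated cells and IC50 derived. n = 3, values averaged.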

HepG2 = experiment: Antiproliferative activity, HepG2 cells; type: cell-based; conditions: read-out: HepG2 IC50
Outline: as §1

`CN1CCC(NC2CCc3[nH]c4c(C(N)=O)ccc(-c5ccccc5Cl)c4c3C2)CC1` (centres unmarked) [WJ0909] gave an IC50 (HeLa) of 17 nM and an IC50 (HepG2) of 24 nM.
